# Assay outcomes as filed in PubChem.
# Dynein transport: blocks dynein driven cargo transport along microtubules. z-score, hits read low. 3617.4 mouse cells, GR-EGFP nuclear translocation imaging; test concentration mostly 20 µM; stimulated with dexamethasone, 1 µM; stronger effect = lower value. AID 1381. 220,000 tested, 0.47% active;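 active means plate z-score of nuclear minus cytoplasmic receptor signal below a set negative limit, without overly bright fluorescence or cell loss, cut at about -3.5 in these data, passing the limit was not always enough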;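 further: z-score of nuclear minus cytoplasmic ring GR-EGFP intensity difference per well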
#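 medium = tetracycline-free induction medium containing charcoal-stripped FBS | probe or stimulus = dexamethasone, 1.0 µM final | timing = 48 h induction, then 1 h compound, then 30 min agonist, 37 °C | detection = automated 10x imaging of fixed Hoechst-stained cells | read-out basis = nuclear versus cytoplasmic GR-EGFP signal, averaged per well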
# p-CIP stab down: compounds decreasing mouse p/CIP protein stability. decrease of EGFP signal, % at 10 µM. F442A p/CIP-EGFP cells, EGFP fluorescence, 16 h. 290,000 tested, 0.01% active. Q05BA5;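 active means EGFP signal decrease of at least 30% at 10 µM or well 3 SD below plate mean, unless failing retest; inactive means the rest, including hits failing retest or dose response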
# RAM network inh: inhibitors of the yeast RAM network | S. cerevisiae dse1pr::URA3 reporter, 5-FOA growth OD615, 2 d; analog-sensitive cbk1-as2 kinase mutant strain | inhibition, % at 50 µM | 190,000 tested, 1.8% active | AID 868;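 active means inhibition above a set limit, 3 SD over mean compound inhibition, cut at about 8.4% in these data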;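 further: 0% = DMSO-only wells with no growth and 100% = 10 µM 1-NA-PP1 full growth; inhibition rescues growth on 5-FOA so higher OD means more RAM inhibition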
# p47phox inh: blocks human p47phox regulatory protein of NADPH oxidases; P14598; p47phox/p22phox peptide binding, fluorescence polarization, 2 h; inhibition, % at 24.7 µM; 220,000 tested, 0.53% active;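 active means inhibition above about 30%, limit read from the data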;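 further: 0% = p47phox with labelled peptide and 100% = labelled peptide alone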
# Target sequence (P14598 whole entry, looked up): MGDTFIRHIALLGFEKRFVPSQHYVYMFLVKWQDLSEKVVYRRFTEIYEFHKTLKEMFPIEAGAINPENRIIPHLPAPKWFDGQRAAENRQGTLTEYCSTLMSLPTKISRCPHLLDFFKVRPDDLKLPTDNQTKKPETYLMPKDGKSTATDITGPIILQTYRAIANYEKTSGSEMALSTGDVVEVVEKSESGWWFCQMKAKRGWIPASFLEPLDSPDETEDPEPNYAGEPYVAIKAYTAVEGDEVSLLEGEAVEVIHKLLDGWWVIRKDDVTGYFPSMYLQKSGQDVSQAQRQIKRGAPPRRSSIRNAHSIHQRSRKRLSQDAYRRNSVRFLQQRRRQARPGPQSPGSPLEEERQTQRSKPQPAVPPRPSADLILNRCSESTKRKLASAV
# RAM 5-FOA: restores 5-FOA growth of efflux-deficient yeast. S. cerevisiae efflux-deficient reporter strain, 5-FOA growth OD615, 2 days. AID 1305. shares compounds with RAM network inh. max inhibition, %. 1,200 tested, under 10 active; call rule not given here;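 further: plate controls were vehicle for no effect and reference inhibitor for full effect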
# An asterisk follows results filed as active; x = not tested or not shown. Only some compounds are listed: those with a hit (about 1.9% of all), similar ones and a draw of the others.
SMILES,Dynein transport,p-CIP stab down,RAM network inh,p47phox inh,RAM 5-FOA
CCCCn1c(SCC(=O)Nc2ccccc2C(F)(F)F)nc2ccsc2c1=O,-0.72,-9,11*,0,3
O=C(O)CSc1nc(-c2ccc(Cl)cc2)nc2c1oc1ccccc12,-0.96,8,15*,-38,3
CCOCCCNC(=S)N1CCCN(c2nc3cc(C)c(C)cc3cc2C#N)CC1,-1.3,-10,17*,-15,2
COC(=O)Cc1ccc(N(Cc2ccccc2F)S(=O)(=O)c2ccc(C)cc2)cc1,0.45,-10,20*,-1,3
Brc1ccc(Cn2c(-c3ccc(Br)o3)nc3ccccc32)o1,-1,-1,13*,-22,3
Cc1cccc(OCCC(=O)Nc2ccc(C)c(S(=O)(=O)N3CCCCC3)c2)c1,0.11,-2,16*,-13,2
CC1(CCc2ccccc2)NC(=O)N(CC(=O)Nc2ccc(S(N)(=O)=O)cc2)C1=O (stereo not drawn),-0.032,0,1,-2,x
COc1ccc(C(C)=O)cc1CSc1nnc(Nc2ccccc2)s1,0.017,-2,6,-15,x
C=CCOc1ccccc1CN(C(=O)CCl)c1ccc2c(c1)OCO2,x,-5,x,x,x
Cc1ccc(NC(=O)CSc2nnc(C)c(=O)n2N)c(C)c1,0.47,-19,2,-13,x
COc1ccc(-c2c/c(=N\c3nc(-c4ccccc4)c(C)s3)c3ccccc3o2)cc1O,2.4,-6,11*,-41,2
CCOC(=O)C1=C(O)/C(=C/c2ccc(OCC(=O)O)c(OC)c2)SC1=Nc1ccc(OC)cc1,0.24,6,14*,-45,9
Cc1ccc(NC(=O)Cn2c(O)c(N=NC(=O)c3ccncc3)c3ccccc32)cc1,1.1,-14,2,12,x
COc1ccccc1NC(=S)NCCSc1ccc(C)cc1,-1.3,-2,3,-16,x
Cc1cc(-c2csc(NC(=O)c3ccc(C#N)cc3)n2)c(C)n1Cc1ccco1,-0.66,6,4,-32,x
CC(C)SCCCCOc1ccc2ccccc2c1,-0.005,-2,12*,-3,3
COC(C[C@@H]1O[C@H]1[C@@H](O)COCc1ccccc1)OC,0.55,-12,x,-8,x
C=C(CC1([C@@H](NP(=O)(c2ccccc2)c2ccccc2)[C@H]2C[C@@H]2CCCC)CC1)c1ccccc1,1.2,-5,21*,-3,7
O=C(CSc1nc(-c2ccco2)cc(C(F)(F)F)n1)NCCc1ccccc1,-0.11,2,14*,-14,2
CNC(=S)N1N=C(c2ccc(C)cc2)CC1c1ccc(Cl)cc1 (stereo not drawn),1.1,10,3,-7,x
CCOC(=O)/C(=N/Nc1ccccc1)c1csc(Nc2ccccc2)n1,2.3,-4,16*,-14,4
O=C(CC1C(=O)NCCN1Cc1c(F)cccc1Cl)NCc1ccccc1 (stereo not drawn),-1.2,5,2,0,x
Cc1ccc(SCC(=O)N2c3ccccc3Sc3ccccc32)cc1,0.23,-6,14*,-7,2
CCN(CC)S(=O)(=O)c1ccc(NC(=O)COC(=O)c2ccc(Br)o2)cc1,-0.33,7,47*,-18,2
CCCc1nn(C)c(C(=O)Nc2ccc(C)c(C)c2)c1Cl,0.19,-15,22*,1,2
SMILES,Dynein transport,p-CIP stab down,RAM network inh,p47phox inh,RAM 5-FOA
CCN(CC)S(=O)(=O)c1cccc(C(=O)OCC(=O)c2ccc3c(c2)OCCO3)c1,-0.11,-16,14*,-52,5
CCN(CC)CCN(C(=O)CCS(=O)(=O)c1ccccc1)c1nc2c(C)cc(C)cc2s1,x,7,x,x,x
CC(C)CNC(=O)c1ccccc1NC(=O)CCSc1ccccc1,-0.65,12,4,-11,x
CCOc1ccc(NC(=O)CSc2nnc(-c3ccccc3Cl)n2Cc2ccco2)cc1,-0.72,-6,15*,-10,2
CCn1c(SCc2nc3ccccc3c(=O)[nH]2)nc2ccccc21,0.43,-3,12*,-9,5
COc1ccc(C(=O)/C=C/Nc2ccc(S(=O)(=O)Nc3onc(C)c3C)cc2)cc1,-0.37,4,13*,2,5
CCCOc1ccc(CC(=O)N/N=C\c2ccc(F)cc2)cc1,x,-6,x,x,x
O=S(=O)(c1ccc(F)cc1)n1ccc(-c2cccc(OCc3ccc(Cl)cc3Cl)c2)n1,-0.55,-12,12*,-2,2
